Experimental data reported in ChEMBL document CHEMBL4373700, “Synthesis and Structure-Activity Relationship Correlations of Gnidimacrin Derivatives as Potent HIV-1 Inhibitors and HIV Latency Reversing Agents” (J Med Chem, 2019).
Active and inactive are the calls of the source. The calls are words filed in the database; no cut-off is given here.

How the values were obtained:
[1] = biological target: Protein kinase C (PKC); assay: Agonist activity at Protein kinase C in human U1 cells infected with HIV-1 NL4-3 assessed as induction of HIV-1 p24 production after 72 hrs by ELISA; type: cell-based
In short: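 Latency model: U1 cells (2 × 10^5 cells/mL) incubated with a range of compound concentrations at 37 °C for 72 h. p24 in the supernatant measured by ELISA. EC50 is the concentration giving 50% of maximal p24 induction, from nonlinear regression.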

[2] = test system: MT4; assay: Cytotoxicity against human MT4 cells measured after 3 days by CytoTox-Glo assay; type: cell-based; conditions: mt4, 72 h
In short: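 MT4 cells cultured with a range of compound concentrations for 3 days. Viability by CytoTox-Glo, run per the manufacturer's protocol. CC50 is the concentration causing a 50% drop in viability.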

[3] = Agonist activity at Protein kinase C in human MT4 cells infected with HIV-1 NL4-3 assessed as inhibition of viral replication measured on day 3 post-infection by Nano-Glo luciferase assay
[4] = biological target: Protein kinase C beta type (Homo sapiens) (UniProt P05771); assay: Agonist activity at Protein kinase C beta in human MT4 cells infected with HIV-1 NL4-3 assessed as inhibition of viral replication at 2 nM measured on day 3 post-infection in presence of PKCbeta antagonist enzastaurin by Nano-Glo luciferase assay; type: cell-based
In short: (§1)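 Multicycle replication: MT4 cells (1 × 10^5 cells/mL) infected with HIV-1 NL4-3 NanoLuc-sec, 50 TCID50/well, with 0.6 nM or 2 nM PKC agonist, with or without enzastaurin at 0, 1/3 or 1 μM. Supernatant luciferase (Nano-Glo) read on day 3 post infection. Replication expressed relative to the no-compound control (100%). Duplicate assay.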

[5] = Half-life in Sprague-Dawley rat plasma at 0.05 mM measured up to 24 hrs by LCMS analysis; type: ADME, cell-free; conditions: 50 µM
In short: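 Sprague Dawley rat plasma (sodium heparin) prewarmed 10 min at 37 °C. Compound added from 5 mM DMSO stock to a final 0.05 mM. Samples taken at 0, 0.5, 1, 2, 4, 6, 10 and 24 h, deproteinized with 2 volumes MeOH, centrifuged and filtered. Analysis by LCMS (C18, isocratic, ESI). Mean of three independent experiments.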

[6] = test system: Human immunodeficiency virus 1; assay: Antiviral activity against HIV 1 NL4-3 infected in human MT4 cells assessed as inhibition of replication treated 48 hrs post infection and measured on day 4 post infection by ELISA; type: functional; conditions: Human immunodeficiency virus 1, NL4-3, MT4
[7] = biological target: Protein kinase C beta type (Homo sapiens) (UniProt P05771); assay: Agonist activity at Protein kinase C beta in human MT4 cells infected with HIV-1 NL4-3 assessed as inhibition of viral replication at 0.6 nM measured on day 3 post-infection in presence of PKCbeta antagonist enzastaurin by Nano-Glo luciferase assay; type: cell-based; in short: as §1
[8] = biological target: Protein kinase C beta type (Homo sapiens) (UniProt P05771); assay: Agonist activity at Protein kinase C beta in human MT4 cells infected with HIV-1 NL4-3 assessed as inhibition of viral replication at 0.6 nM measured on day 3 post-infection by Nano-Glo luciferase assay relative to control; type: cell-based; in short: as §1

Sequence of Protein kinase C beta type (Homo sapiens) (P05771 2-671 limits assumed): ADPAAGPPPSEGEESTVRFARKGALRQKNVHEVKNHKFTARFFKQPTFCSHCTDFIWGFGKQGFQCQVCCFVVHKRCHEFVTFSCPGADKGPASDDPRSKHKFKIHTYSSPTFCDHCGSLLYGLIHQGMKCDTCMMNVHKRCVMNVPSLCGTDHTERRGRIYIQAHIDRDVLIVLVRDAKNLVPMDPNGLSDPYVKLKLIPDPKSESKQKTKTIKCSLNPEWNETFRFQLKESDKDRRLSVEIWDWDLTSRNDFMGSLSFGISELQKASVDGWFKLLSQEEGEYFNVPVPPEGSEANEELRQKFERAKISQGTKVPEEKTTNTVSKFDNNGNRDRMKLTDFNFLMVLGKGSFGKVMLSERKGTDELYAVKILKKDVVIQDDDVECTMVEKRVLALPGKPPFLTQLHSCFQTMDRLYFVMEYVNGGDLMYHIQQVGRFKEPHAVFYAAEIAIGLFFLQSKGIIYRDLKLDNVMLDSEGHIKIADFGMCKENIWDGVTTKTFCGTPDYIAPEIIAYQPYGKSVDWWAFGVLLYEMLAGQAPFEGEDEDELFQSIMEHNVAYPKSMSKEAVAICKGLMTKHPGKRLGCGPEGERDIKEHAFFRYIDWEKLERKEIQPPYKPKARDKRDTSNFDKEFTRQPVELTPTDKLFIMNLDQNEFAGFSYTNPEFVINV

| SMILES | EC50 [1] [nM] | CC50 [2] [nM] | IC50 [3] [nM] | Activity [4] | t1/2 [5] [h] | IC90 [6] [nM] | Activity [7] | inhibition [8] [%] |
| --- | --- | --- | --- | --- | --- | --- | --- | --- |
| C=C(C)[C@]12C[C@@H](COC(=O)c3ccccc3)[C@@]34OC5(O[C@@H]1[C@@H]3[C@@H]1O[C@]1(CO)[C@@H](O)[C@@]1(O)[C@H]4[C@H]([C@H](C)[C@@H]1OC(=O)c1ccncc1)[C@H](C)CCCCCC[C@H]5O)O2 | 0.55 | > 1 | 0.36 | inactive |  |  |  |  |
| C=C(C)[C@]12C[C@@H](COC(=O)c3ccccc3)[C@@]34OC5(O[C@@H]1[C@@H]3[C@@H]1O[C@]1(CO)[C@@H](O)[C@@]1(O)[C@H]4[C@H]([C@H](C)[C@@H]1OC(=O)c1ccccc1)[C@H](C)CCCCCCC5=O)O2 | 0.6 | > 1 | 0.14 |  | 21.65 |  |  |  |
| C=C(C)[C@]12C[C@@H](COC(C)=O)[C@@]34OC5(O[C@@H]1[C@@H]3[C@@H]1O[C@]1(CO)[C@@H](O)[C@@]1(O)[C@H]4[C@H]([C@H](C)[C@@H]1OC(=O)c1ccccc1)[C@H](C)CCCCCC[C@H]5O)O2 |  |  |  |  |  | 0.4 |  |  |
| C=C(C)[C@]12C[C@@H](COC(=O)c3ccccc3)[C@@]34OC5(O[C@@H]1[C@@H]3[C@@H]1O[C@]1(CO)[C@@H](O)[C@@]1(O)[C@H]4[C@H]([C@H](C)[C@@H]1OC(=O)c1ccccc1)[C@H](C)CCCCCC[C@H]5O)O2 | 0.19 | > 1 | 0.13 |  | 21.77 |  | inactive | 90 |
